Consider three molecules from ChEMBL document CHEMBL5352413, “Discovery of small-molecules targeting the CCL20/CCR6 axis as first-in-class inhibitors for inflammatory bowel diseases” (Eur J Med Chem, 2022).

The test system of data set [1] is Mus musculus. Nature of the data set: Anti-colitis activity against TNBS-induced colitis Swiss mouse model assessed as decrease in macroscopic injury at 1 mg/kg, sc bid for 3 days. The format is functional, organism-based. The conditions noted are these: time 3.0 day. The essentials: (§1)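 Female CD1 Swiss mice (7–12 weeks) skin-sensitized, then after 20 h fast given 5 mg TNBS in 50% ethanol intrarectally 6 days later. Compound 1 mg/kg or vehicle (1% DMSO in saline, 10 mL/kg) s.c. twice daily, 8 h apart, days 1–4; euthanized day 4. DAI from daily weight, stool, bleeding by blinded observers; macroscopic score; colon/lung MPO.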

The subject of data set [2] is Mus musculus. Nature of the data set: Anti-inflammatory activity against zymosan-induced peritonitis mouse model assessed as decrease in neutrophil recruitment in peritoneal lavage at 1 mg/kg, sc administrated 1 hr prior to zymosan administration and measured after 4 hrs by PI staining based flow cytometry. It counts as functional, organism-based. The conditions noted are these: time 5.0 hrs. The essentials: (§2)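 Mice fasted 2 h, then zymosan A 5 mg/mL in PBS (0.2 mL) i.p. Compound 1 mg/kg s.c. (vehicle 1% DMSO in saline, 10 mL/kg) 1 h before zymosan, or also 2 h after. Lavage at 4 h with 3 mL PBS, EDTA, heparin; centrifuged; supernatant protein by BCA (mg/mL); pellet MPO (mU/mL) or flow cytometry.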
Background: A flow cytometer gives signals particle by particle.

Data set [3] concerns Mus musculus. Nature of the data set: Anti-colitis activity against TNBS-induced colitis Swiss mouse model assessed as decrease in neutrophil infiltration by measuring MPO activity in lung at 1 mg/kg, sc bid for 3 days by absorbance based assay. The format is functional, organism-based. The conditions noted are these: time 3.0 day. In outline:
as §1

Data set [4] relates to Mus musculus. The data set can be described thus: Anti-colitis activity against TNBS-induced colitis Swiss mouse model assessed as decrease in disease activity index at 1 mg/kg, sc bid for 3 days. The format is functional, organism-based. The conditions noted are these: time 3.0 day. The essentials:
as §1

Data set [5] concerns CD4+ve Th. Nature of the data set: Inhibition of cell migration of CCL20-induced human CD4+ve Th cells expressing CCR6 at 50 uM incubated for 3 hrs by FACS analysis. The format is functional, cell-based. In outline:
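Memory CD4+ T cells (20×10^4) in upper chamber of 5.0 μm transwell in IMDM with 0.5% BSA, preincubated with compound (0.5–50 μM) 15 min at 4 °C; 500 ng/ml CCL20 in lower chamber. After 3 h at 37 °C, migrated cells counted with counting beads by flow cytometry; migration index = CCL20-driven / medium-only migration; duplicate or triplicate.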

For data set [6], the system named is Mus musculus. Nature of the data set: Anti-inflammatory activity against zymosan-induced peritonitis mouse model assessed as decrease in total proteins in peritoneal lavage at 1 mg/kg, sc administrated 1 hr before and 2 hrs after zymosan administration and measured after 2 hrs by BCA assay. It counts as functional, organism-based. Conditions: time 5.0 hrs. The essentials:
as §2

Data set [7] deals with Mus musculus. Nature of the data set: Anti-colitis activity against TNBS-induced colitis Swiss mouse model assessed as decrease in neutrophil infiltration by measuring MPO activity in colon at 1 mg/kg, sc bid for 3 days by absorbance based assay. The format is functional, organism-based. The conditions noted are these: time 3.0 day. In outline: as §1
Data set [8] deals with CD4+ve Th. The data set can be described thus: Cytotoxicity against human CD4+ve Th cells upto 100 uM incubated for 3 hrs by annexin/PI staining based flow cytometry. The format is toxicity, cell-based. The essentials:
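Memory CD4+ T cells from healthy-donor PBMC (Ficoll, magnetic isolation, >95% purity), 20×10^4 cells exposed to compound at 5–500 μM for 3 h at 37 °C, 5% CO2; viability by annexin/propidium iodide flow cytometry.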

Data set [9] has as its system Mus musculus. The data set can be described thus: Anti-inflammatory activity against zymosan-induced peritonitis mouse model assessed as decrease in MPO activity in peritoneal lavage at 1 mg/kg, sc administrated 1 hr before and 2 hrs after zymosan administration and measured after 2 hrs by absorbance based assay. It counts as functional, organism-based. The conditions noted are these: time 5.0 hrs. The essentials:
as §2

In data set [10] the target is T1, C-C chemokine receptor type 6 (Homo sapiens) (UniProt P51684).
T1 sequence (whole entry): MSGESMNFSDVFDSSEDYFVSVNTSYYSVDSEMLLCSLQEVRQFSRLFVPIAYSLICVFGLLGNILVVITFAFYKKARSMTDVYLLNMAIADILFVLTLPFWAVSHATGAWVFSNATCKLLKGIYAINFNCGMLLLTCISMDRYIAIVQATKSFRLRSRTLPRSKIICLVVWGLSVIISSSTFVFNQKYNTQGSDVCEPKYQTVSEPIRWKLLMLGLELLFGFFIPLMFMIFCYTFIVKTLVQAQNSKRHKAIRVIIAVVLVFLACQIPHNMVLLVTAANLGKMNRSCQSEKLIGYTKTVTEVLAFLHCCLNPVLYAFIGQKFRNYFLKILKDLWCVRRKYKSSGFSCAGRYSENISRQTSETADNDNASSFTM
Nature of the data set: Agonist activity at CCR6 (unknown origin) transfected in HEK293T cells assessed as mini-Gi recruitment at 0.030 to 300 uM measured for 20 mins by NanoBiT assay. Conditions: dose 0.03-300 µM. The format is functional, cell-based. In outline: (§3)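 HEK293T cells (DMEM, 10% FBS) co-transfected with SmBiT C-tagged CCR6 or CCR5 and LgBiT N-tagged human β-arrestin-1 or miniGi; harvested 24 h later, loaded with coelenterazine h 15 min at 37 °C, 10^5 cells/well. Luminescence from recruitment induced by compound (30 nM–300 μM) read for 20 min; CCL20 (30 pM–300 nM) positive control.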

The test system of data set [11] is Mus musculus. Nature of the data set: Anti-inflammatory activity against zymosan-induced peritonitis mouse model assessed as decrease in MPO activity in peritoneal lavage at 1 mg/kg, sc administrated 1 hr prior to zymosan administration and measured after 4 hrs by absorbance based assay. It counts as functional, organism-based. Conditions: time 5.0 hrs. The essentials: as §2

In data set [12] the target is C-C chemokine receptor type 5 (Homo sapiens) (UniProt P51681). The data set can be described thus: Antagonist activity at CCR5 (unknown origin) transfected in HEK293T cells assessed as CCL5-induced beta-arrestin-1 recruitment at 0.030 to 300 uM measured for 20 mins by NanoBiT assay. The conditions noted are these: filed as antagonist, dose 0.03-300 µM. The format is functional, cell-based. The essentials: (§4)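 NanoBiT complementation in co-transfected HEK293T cells (SmBiT-tagged CCR6 or CCR5, LgBiT-tagged β-arrestin-1 or miniGi), coelenterazine h 15 min at 37 °C. After compound exposure (30 nM–300 μM), cells were stimulated with CCL20 10 nM (CCR6) or CCL5 5 nM (CCR5) and inhibition of chemokine-induced recruitment was monitored by luminescence.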
(Activated receptors often draw arrestin, which recruitment assays turn into a signal.)

Data set [13] has as its system Mus musculus. The data set can be described thus: Anti-inflammatory activity against zymosan-induced peritonitis mouse model assessed as decrease in total proteins in peritoneal lavage at 1 mg/kg, sc administrated 1 hr prior to zymosan administration and measured after 4 hrs by BCA assay. The format is functional, organism-based. The conditions noted are these: time 5.0 hrs. In outline:
as §2

Data set [14] concerns the target C-C chemokine receptor type 5 (Homo sapiens) (UniProt P51681). Nature of the data set: Agonist activity at CCR5 (unknown origin) transfected in HEK293T cells assessed as beta-arrestin-1 recruitment at 0.030 to 300 uM measured for 20 mins by NanoBiT assay. It counts as functional, cell-based. Conditions: dose 0.03-300 µM. The essentials:
as §3

For data set [15], the target named is T1, C-C chemokine receptor type 6 (Homo sapiens). Nature of the data set: Agonist activity at CCR6 (unknown origin) transfected in HEK293T cells assessed as beta-arrestin-1 recruitment at 0.030 to 300 uM measured for 20 mins by NanoBiT assay. It counts as functional, cell-based. The conditions noted are these: dose 0.03-300 µM. The essentials: as §3
The target is the same in data set [16]. Nature of the data set: Antagonist activity at CCR6 (unknown origin) transfected in HEK293T cells assessed as CCL20-induced mini-Gi recruitment at 0.030 to 300 uM measured for 20 mins by NanoBiT assay. The format is functional, cell-based. The conditions noted are these: filed as antagonist, dose 0.03-300 µM. In outline: as §4
The target is the same in data set [17]. The data set can be described thus: Antagonist activity at CCR6 (unknown origin) transfected in HEK293T cells assessed as CCL20-induced beta-arrestin-1 recruitment at 0.030 to 300 uM measured for 20 mins by NanoBiT assay. It counts as functional, cell-based. The conditions noted are these: filed as antagonist, dose 0.03-300 µM. In outline:
as §4

Each structure is given as a SMILES string. Activity calls are given as the source filed them. The rule behind the calls is not given here.

C-C chemokine receptor type 5 (Homo sapiens), sequence (P51681 whole entry, looked up): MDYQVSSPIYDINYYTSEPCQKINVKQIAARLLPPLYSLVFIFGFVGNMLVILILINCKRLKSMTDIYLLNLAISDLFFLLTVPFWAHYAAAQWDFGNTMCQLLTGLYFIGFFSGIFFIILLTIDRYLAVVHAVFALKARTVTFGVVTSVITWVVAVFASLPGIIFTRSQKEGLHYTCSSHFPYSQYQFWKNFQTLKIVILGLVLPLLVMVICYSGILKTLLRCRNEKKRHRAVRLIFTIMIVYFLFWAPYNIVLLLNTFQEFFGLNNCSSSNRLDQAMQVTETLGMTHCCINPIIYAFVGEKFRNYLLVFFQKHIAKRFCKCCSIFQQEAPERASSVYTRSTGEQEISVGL

With `Cc1c(C(=O)Nc2ccc(C(F)(F)F)cc2)oc2ccccc12`, the result in the data set on Mus musculus [1], in the data set with Mus musculus [3], with Mus musculus [4], with Mus musculus [6], in the data set with Mus musculus [7] and with Mus musculus [9] was Active. The outcome in data set [12], in data set [16] and in data set [17] was Active. Besides, the outcome (in the data set on Mus musculus [2]; in [10]; in the data set with Mus musculus [11]; with Mus musculus [13]; in data set [14]; in data set [15]) was inactive. The inhibition entry with CD4+ve Th [5] is “Active”. Also, in the data set on CD4+ve Th [8], the Activity result is reported as “Non-Toxic”.

In the case of `C/C(=N\Nc1ccc2ccccc2n1)c1cccc(C(F)(F)F)c1`, the Activity entry in the data set on CD4+ve Th [8] is reported as “Non-Toxic”.

On to `Cc1c(C(=O)Nc2cccc(F)c2)oc2ccccc12`, for which, in the data set on CD4+ve Th [8], the Activity entry is reported as “Non-Toxic”.
